Experiments:
[1] = Anti convulsant activity administered intra peritoneally to mouse for toxicity at 0.5 hr with dose of 100 mg/kg; 0/8= No of animals exhibiting toxicity /No of animals tested; type: organism-based; parameters: dose 100 mg/kg; conditions: in vivo, ip
[2] = Anti convulsant activity administered intra peritoneally to mouse for toxicity at 0.5 hr with dose of 30 mg/kg; 0/4= No of animals exhibiting toxicity /No of animals tested; type: organism-based; parameters: dose 30 mg/kg; conditions: in vivo, ip
[3] = system: Mus musculus; test: Anti convulsant activity administered intra peritoneally to mouse for subcutaneous metrazol test at 4 hr with dose of 300 mg/kg; 0/1= No of animals protected /No of animals tested; type: functional
[4] = system: Mus musculus; test: Anti convulsant activity administered intra peritoneally to mouse at maximal electroshock test at 4 hr after the drug administered with dose of 300 mg/kg; 1/1= No of animals protected /No of animals tested; type: functional
[5] = system: Rattus norvegicus; test: Anticonvulsant activity after oral administration of 30 mg/kg dose after 15 min in rats; + means 25% of the animal protected; type: functional, organism-based; parameters: dose 30 mg/kg
Procedure, shortened: (§1)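 Oral dosing of rats at a single dose, compound dissolved or suspended in 0.5% methylcellulose. Protection in the MES or scMet test checked 15 min, 30 min, 1 h, 2 h and 4 h after dosing. Scored as 25/50/75/100% of animals protected (+ to ++++), – for none.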

[6] = Anti convulsant activity administered intra peritoneally to mouse for subcutaneous metrazol test at 4 hr with dose of 300 mg/kg; 4/4= No of animals protected /No of animals tested; type: ADME, organism-based; parameters: dose 300 mg/kg
[7] = system: Rattus norvegicus; test: Anticonvulsant activity after oral administration of 100 mg/kg dose after 30 min in rats; ++ means 50% animals protected; type: functional, organism-based; parameters: dose 100 mg/kg; procedure, shortened: as §1
[8] = Anti convulsant activity administered intra peritoneally to mouse for toxicity at 4 hr with dose of 100 mg/kg; 3/4= No of animals exhibiting toxicity /No of animals tested; type: organism-based; parameters: dose 100 mg/kg; conditions: in vivo, ip
[9] = Anti convulsant activity administered intra peritoneally to mouse for toxicity at 4 hr with dose of 30 mg/kg; 0/2= No of animals exhibiting toxicity /No of animals tested; type: organism-based; parameters: dose 30 mg/kg; conditions: in vivo, ip
[10] = system: Mus musculus; test: Anti convulsant activity administered intra peritoneally to mouse at maximal electroshock test at 0.5 h after the drug administered with dose of 30 mg/kg; 0/1= No of animals protected /No of animals tested; type: functional
[11] = system: Mus musculus; test: Anti convulsant activity administered intra peritoneally to mouse at maximal electroshock test at 0.5 hr after the drug administered with dose of 100 mg/kg; 2/3= No of animals protected /No of animals tested; type: functional
[12] = system: Mus musculus; test: Anti convulsant activity administered intra peritoneally to mouse at maximal electroshock test at 0.5 hr after the drug administered with dose of 300 mg/kg; 1/1= No of animals protected /No of animals tested; type: functional
[13] = Anti convulsant activity administered intra peritoneally to mouse for toxicity at 4 hr with dose of 300 mg/kg; 2/2= No of animals exhibiting toxicity /No of animals tested; type: organism-based; parameters: dose 300 mg/kg; conditions: in vivo, ip
[14] = system: Mus musculus; test: Anti convulsant activity administered intra peritoneally to mouse for subcutaneous metrazol test at 4 hr after the drug administered with dose of 30 mg/kg; 0/1= No of animals protected /No of animals tested; type: functional; conditions: route intraperitoneal
[15] = system: Rattus norvegicus; test: Anticonvulsant activity after oral administration of 100 mg/kg dose after 2 hr in rats; ++means 50% of the animals protected; type: functional, organism-based; parameters: dose 100 mg/kg; procedure, shortened: as §1
[16] = system: Mus musculus; test: Anti convulsant activity administered intra peritoneally to mouse at maximal electroshock test at 4 hr after the drug administered with dose of 100 mg/kg; 3/3= No of animals protected /No of animals tested; type: functional
[17] = system: Rattus norvegicus; test: Anticonvulsant activity after oral administration of 30 mg/kg dose after 1 hr in rats;+ means 25% animals protected; type: functional, organism-based; parameters: dose 30 mg/kg; procedure, shortened: as §1
[18] = system: Mus musculus; test: Anti convulsant activity administered intra peritoneally to mouse for subcutaneous metrazol test at 4 hr after the drug administered with dose of 100 mg/kg; 0/1= No of animals protected /No of animals tested; type: functional
[19] = system: Mus musculus; test: Anti convulsant activity administered intra peritoneally to mouse at maximal electroshock test at 4 hr after the drug administered with dose of 30 mg/kg; 0/1= No of animals protected /No of animals tested; type: functional
[20] = system: Mus musculus; test: Anti convulsant activity administered intra peritoneally to mouse for subcutaneous metrazol test at 0.5 hr with dose of 30 mg/kg; 0/1= No of animals protected /No of animals tested; type: functional
[21] = Toxicity after oral administration of 100 mg/kg dose in rats;++++ means 100% animals exhibited toxicity; type: organism-based; parameters: dose 100 mg/kg, route oral; conditions: rat, in vivo
Procedure, shortened: (§2)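 Rats dosed orally with compound dissolved or suspended in 0.5% methylcellulose (0.04 mL per 10 g body weight). Anticonvulsant protection (MES or scMet) and toxicity scored at 15 min, 30 min, 1 h, 2 h and 4 h after dosing. Graded in steps of 25% of animals protected or showing toxicity.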

[22] = system: Mus musculus; test: Anti convulsant activity administered intra peritoneally to mouse for subcutaneous metrazol test at 0.5 h with dose of 300 mg/kg; 0/1= No of animals protected /No of animals tested; type: functional
[23] = system: Rattus norvegicus; test: Anticonvulsant activity after oral administration of 30 mg/kg dose after 2 hr in rats; +means 25% of the animal is protected; type: functional, organism-based; parameters: dose 30 mg/kg; procedure, shortened: as §1
[24] = system: Mus musculus; test: Anti convulsant activity administered intra peritoneally to mouse for subcutaneous metrazol test at 0.5 hr with dose of 100 mg/kg; 0/1= No of animals protected /No of animals tested; type: functional
[25] = Anticonvulsant activity administered intra peritoneally to mouse for toxicity; conditions: in vivo, ip
[26] = system: Mus musculus; test: Anticonvulsant activity administered intra peritoneally to mouse for the protective index of toxicity by maximal electroshock test; T D50/ED50; type: functional
[27] = system: Rattus norvegicus; test: Anticonvulsant activity administered orally to rat for the protective index of toxicity by maximal electroshock test; TD50/ED50; type: functional
[28] = system: Mus musculus; test: Anticonvulsant activity administered intra peritoneally to mouse for protective index of subcutaneous metrazol test; type: functional
[29] = system: Rattus norvegicus; test: Anticonvulsant activity administered orally to rat for protective index of subcutaneous metrazol test; type: functional
[30] = Anti convulsant activity administered intra peritoneally to mouse for toxicity at 4 hr with dose of 100 mg/kg; 0/4= No of animals exhibiting toxicity /No of animals tested; type: organism-based; parameters: dose 100 mg/kg; conditions: in vivo, ip
[31] = system: Mus musculus; test: Anti convulsant activity administered intra peritoneally to mouse at maximal electroshock test at 4 hr after the drug administered with dose of 300 mg/kg; 0/1= No of animals protected /No of animals tested; type: functional
[32] = system: Mus musculus; test: Anti convulsant activity administered intra peritoneally to mouse at maximal electroshock test at 0.5 hr after the drug administered with dose of 100 mg/kg; 0/3= No of animals protected /No of animals tested; type: functional
[33] = system: Mus musculus; test: Anti convulsant activity administered intra peritoneally to mouse at maximal electroshock test at 0.5 h after the drug administered with dose of 300 mg/kg; 0/1= No of animals protected /No of animals tested; type: functional
[34] = Anti convulsant activity administered intra peritoneally to mouse for toxicity at 0.5 hr with dose of 300 mg/kg; 1/4= No of animals exhibiting toxicity /No of animals tested; type: organism-based; parameters: dose 300 mg/kg; conditions: in vivo, ip
[35] = Anti convulsant activity administered intra peritoneally to mouse for toxicity at 4 hr with dose of 300 mg/kg; 0/2= No of animals exhibiting toxicity /No of animals tested; type: organism-based; parameters: dose 300 mg/kg; conditions: in vivo, ip
[36] = system: Mus musculus; test: Anti convulsant activity administered intra peritoneally to mouse at maximal electroshock test at 4 hr after the drug administered with dose of 100 mg/kg; 0/3= No of animals protected /No of animals tested; type: functional
[37] = Anti convulsant activity administered intra peritoneally to mouse for toxicity at 0.5 hr with dose of 300 mg/kg; 4/4= No of animals exhibiting toxicity /No of animals tested; type: organism-based; parameters: dose 300 mg/kg; conditions: in vivo, ip
[38] = Toxicity after oral administration of 50 mg/kg dose in rats; ++ means 50% of the animals exhibiting toxicity; type: organism-based; parameters: dose 50 mg/kg, route oral; conditions: rat, in vivo; procedure, shortened: as §2
[39] = system: Rattus norvegicus; test: Anticonvulsant activity after oral administration of 223 mg/kg dose after 1 hr in rats; ++++ means 100% of the animals protected; type: functional, organism-based; parameters: dose 223 mg/kg; procedure, shortened: as §1
[40] = system: Rattus norvegicus; test: Anticonvulsant activity after oral administration of 30 mg/kg dose after 4 hr in rats; - means 25% of the animal protected; type: functional, organism-based; parameters: dose 30 mg/kg
[41] = Anti convulsant activity administered intra peritoneally to mouse for toxicity at 0.5 hr with dose of 300 mg/kg; 3/4= No of animals exhibiting toxicity /No of animals tested; type: organism-based; parameters: dose 300 mg/kg; conditions: in vivo, ip
[42] = system: Rattus norvegicus; test: Anticonvulsant activity after oral administration of 30 mg/kg dose after 1 hr in rats; + means 25% of the animals protected; type: functional, organism-based; parameters: dose 30 mg/kg; procedure, shortened: as §1
[43] = system: Rattus norvegicus; test: Anticonvulsant activity after oral administration of 30 mg/kg dose after 15 min in rats; +means 25% of the animals protected; type: functional, organism-based; parameters: dose 30 mg/kg; procedure, shortened: as §1
[44] = Anticonvulsant activity administered orally to rat for toxicity; conditions: in vivo, po
[45] = system: Rattus norvegicus; test: Anticonvulsant activity administered orally to rat at maximal electro shock test; the interval in parenthesis stands for 95% confidence interval; type: functional; conditions: po
[46] = system: Mus musculus; test: Anticonvulsant activity administered intra peritoneally to mouse at subcutaneous metrazol test; type: functional; conditions: sc
[47] = system: Rattus norvegicus; test: Anticonvulsant activity administered orally to rat for the protective index of toxicity by maximal electroshock test; T D50/ED50; type: functional
[48] = system: Rattus norvegicus; test: Anticonvulsant activity administered orally to rat at subcutaneous metrazol test; type: functional
[49] = system: Mus musculus; test: Anticonvulsant activity administered intra peritoneally to mouse at maximal electro shock test; the interval in parenthesis stands for 95% confidence interval; type: functional

## CC1(C)C(C(=O)NC(N)=S)C1(C)C
[1]
  Toxicity: 0
[2]
  Toxicity: 0
[3]
  Activity: 0
[4]
  Activity: 1
[5]
  Activity: 25% animals protected
[6]
  Toxicity: 4
[7]
  Activity: 25% animals protected
[8]
  Toxicity: 3
[9]
  Toxicity: 0
[10]
  Activity: 0
[11]
  Activity: 2
[12]
  Activity: 1
[13]
  Toxicity: 2
[14]
  Activity: 0
[15]
  Anticonvulsant Activity: 50% of the animals protected
[16]
  Activity: 3
[17]
  Activity: 25% animals protected
[18]
  Activity: 0
[19]
  Activity: 0
[20]
  Activity: 0
[21]
  Toxicity: 100% animals exhibited toxicity
[22]
  Activity: 0
[23]
  Activity: 25% animals protected
[24]
  Activity: 0

## CNC(=O)C1C(C)(C)C1(C)C
[25]
  TD50: 153 mg/kg
[26]
  Ratio: 1.6
[27]
  Ratio: 2
[28]
  Activity: 3.9
[29]
  Activity: 3.6

## CC1(C)C(C(=O)NO)C1(C)C
[1]
  Toxicity: 0
[2]
  Toxicity: 0
[30]
  Toxicity: 0
[3]
  Activity: 0
[31]
  Activity: 0
[32]
  Activity: 0
[33]
  Activity: 0
[9]
  Toxicity: 0
[10]
  Activity: 0
[34]
  Toxicity: 1
[14]
  Activity: 0
[35]
  Toxicity: 0
[18]
  Activity: 0
[36]
  Activity: 0
[19]
  Activity: 0
[20]
  Activity: 0
[22]
  Activity: 0

## CCNC(=O)C1C(C)(C)C1(C)C
[1]
  Toxicity: 0
[2]
  Toxicity: 0
[30]
  Toxicity: 0
[3]
  Activity: 0
[37]
  Toxicity: 4
[4]
  Activity: 1
[32]
  Activity: 0
[38]
  Toxicity: 50% of the animals exhibiting toxicity
[9]
  Toxicity: 0
[10]
  Activity: 0
[12]
  Activity: 1
[13]
  Toxicity: 2
[39]
  Activity: 100% of the animals protected
[14]
  Activity: 0
[40]
  Activity: 100% of the animals protected
[18]
  Activity: 0
[36]
  Activity: 0
[19]
  Activity: 0
[20]
  Activity: 0
[22]
  Activity: 1
[24]
  Activity: 0

## CC(O)CNC(=O)C1C(C)(C)C1(C)C (stereo not given)
[1]
  Toxicity: 0
[2]
  Toxicity: 0
[30]
  Toxicity: 0
[3]
  Activity: 0
[31]
  Activity: 0
[32]
  Activity: 0
[41]
  Toxicity: 3
[9]
  Toxicity: 0
[10]
  Activity: 0
[42]
  Activity: 25% of the animals protected
[12]
  Activity: 1
[43]
  Activity: 25% of the animals protected
[14]
  Activity: 0
[35]
  Toxicity: 0
[18]
  Activity: 0
[36]
  Activity: 0
[19]
  Activity: 0
[20]
  Activity: 0
[22]
  Activity: 0

## CC1(C)C(C(=O)NCC(N)=O)C1(C)C
[44]
  TD50: > 500 mg/kg
[45]
  ED50: 82 mg/kg
[46]
  ED50: 115 mg/kg
[26]
  Ratio: 1.5
[28]
  Activity: 2.3
[47]
  Activity: >6.1
[29]
  Activity: -2
[48]
  ED50: > 250 mg/kg
[49]
  ED50: 173 mg/kg
